The target in this experiment is T1, fMet-Leu-Phe receptor (Homo sapiens) (UniProt P21462).
T1 sequence (whole entry): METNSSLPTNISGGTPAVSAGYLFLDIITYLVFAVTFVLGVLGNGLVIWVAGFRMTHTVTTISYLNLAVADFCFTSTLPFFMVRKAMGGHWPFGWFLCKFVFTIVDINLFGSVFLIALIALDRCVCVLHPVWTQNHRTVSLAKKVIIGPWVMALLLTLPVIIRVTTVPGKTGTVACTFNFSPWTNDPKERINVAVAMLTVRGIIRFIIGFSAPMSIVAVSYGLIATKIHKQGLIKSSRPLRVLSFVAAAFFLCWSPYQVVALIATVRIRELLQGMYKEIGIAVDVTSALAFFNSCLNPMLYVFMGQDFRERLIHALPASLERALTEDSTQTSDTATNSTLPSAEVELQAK
The experiment in a line: Inhibitory activity against Human formylpeptide receptor (FPR) of human leukemia HL-60 cells. In kind it is cell-based. In a few lines:
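HL-60 cells differentiated 48 h with 0.2 mM dibutyryl cAMP, washed, then treated with 5 μM cytochalasin B (5–10 min, 37 °C). Stimulated 10 min with 30 nM f-MLF. N-acetyl-β-D-glucosaminidase release read at 410 nm on p-nitrophenyl substrate after spontaneous-release subtraction. Duplicate wells; IC20/IC50 as mean ± SD of independent experiments.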

The compound `CCCCCC[C@H]1C(=O)N[C@@H](CC)C(=O)N(C)CC(=O)N(C)[C@H](CC(C)C)C(=O)N[C@H](C(C)C)C(=O)N(C)[C@H](CC(C)C)C(=O)N[C@@H](C)C(=O)N[C@H](C)C(=O)N(C)[C@@H](CC(C)C)C(=O)N(C)[C@@H](CC(C)C)C(=O)N(C)[C@@H](C(C)C)C(=O)N1C` showed an IC20 of 1.7 µM.

For the compound `CC/C=C/C[C@@H](C)[C@@H](O)[C@H]1C(=O)N[C@@H](CCC)C(=O)N(C)CC(=O)N(C)[C@H](CC(C)C)C(=O)N[C@H](C(C)C)C(=O)N(C)[C@H](CC(C)C)C(=O)N[C@@H](C)C(=O)N[C@H](C)C(=O)N(C)[C@@H](CC(C)C)C(=O)N(C)[C@@H](CC(C)C)C(=O)N(C)[C@@H](C(C)C)C(=O)N1C`, it took 2.6 µM to reach the 20% level (IC20).

As to `C/C=C/C[C@@H](C)[C@@H](O)[C@H]1C(=O)N[C@@H](CC)C(=O)N(C)CC(=O)N(C)[C@H](CC(C)C)C(=O)N[C@H](C(C)C)C(=O)N[C@@H](CC(C)C)C(=O)N[C@@H](C)C(=O)N[C@H](C)C(=O)N(C)[C@@H](CC(C)C)C(=O)N[C@@H](CC(C)C)C(=O)N(C)[C@@H](C(C)C)C(=O)N1C`, the IC20 was found to be 0.37 µM.

With `CC[C@@H]1NC(=O)[C@H](CC(C)C)N(C)C(=O)[C@H](C(C)C)N(C)C(=O)[C@H](CC(C)C)N(C)C(=O)[C@H](CC(C)C)N(C)C(=O)[C@@H](C)NC(=O)[C@H](C)NC(=O)[C@@H](CC(C)C)N(C)C(=O)[C@@H](C(C)C)NC(=O)[C@@H](CC(C)C)N(C)C(=O)CN(C)C1=O`, the IC20 is greater than 10 µM.

In turn, `C/C=C/C[C@@H](C)[C@@H](O)[C@H]1C(=O)N[C@@H](CCC)C(=O)N(C)CC(=O)N(C)[C@H](CC(C)C)C(=O)N[C@@H](CC(C)C)C(=O)N(C)[C@H](CC(C)C)C(=O)N[C@@H](C)C(=O)N[C@H](C)C(=O)N(C)[C@@H](CC(C)C)C(=O)N(C)[C@@H](CC(C)C)C(=O)N(C)[C@@H](C(C)C)C(=O)N1C` had an IC20 of 8.9 µM.

As for `C/C=C/C[C@@H](C)[C@@H](O)[C@H]1C(=O)N[C@@H](CCC)C(=O)N(C)CC(=O)N(C)[C@H](CC(C)C)C(=O)N[C@H](C(C)C)C(=O)N[C@@H](CC(C)C)C(=O)N[C@@H](C)C(=O)N[C@H](C)C(=O)N(C)[C@@H](CC(C)C)C(=O)N(C)[C@@H](CC(C)C)C(=O)N(C)[C@@H](C(C)C)C(=O)N1C`, the IC20 is 8.1 µM.

In turn, `C/C=C/C[C@@H](C)[C@@H](O)[C@H]1C(=O)N[C@@H]([C@@H](C)O)C(=O)N(C)CC(=O)N(C)[C@H](CC(C)C)C(=O)N[C@@H](C(C)C)C(=O)N(C)[C@H](CC(C)C)C(=O)N[C@@H](C)C(=O)N[C@](O)(C(C)C)C(=O)N(C)[C@@H](CC(C)C)C(=O)N[C@@H](CC(C)C)C(=O)N(C)[C@@H](C(C)C)C(=O)N1C` showed a 20% effect concentration (IC20) of 0.93 µM.

As for `CC/C=C/C[C@@H](C)[C@@H](O)[C@H]1C(=O)N[C@@H](CC)C(=O)N(C)CC(=O)N(C)[C@@H](C(C)C)C(=O)N[C@H](C(C)C)C(=O)N(C)[C@H](CC(C)C)C(=O)N[C@@H](C)C(=O)N[C@H](C)C(=O)N(C)[C@@H](CC(C)C)C(=O)N(C)[C@@H](CC(C)C)C(=O)N(C)[C@@H](C(C)C)C(=O)N1C`, it took 1.44 µM to reach the 20% level (IC20).

Take `C/C=C/C[C@@H](C)[C@@H](O)[C@H]1C(=O)N[C@@H]([C@@H](C)O)C(=O)N(C)CC(=O)N(C)[C@H](CC(C)C)C(=O)N[C@@H](CC(C)C)C(=O)N(C)[C@H](CC(C)C)C(=O)N[C@@H](C)C(=O)N[C@H](C)C(=O)N(C)[C@@H](CC(C)C)C(=O)N[C@@H](CC(C)C)C(=O)N(C)[C@@H](C(C)C)C(=O)N1C`: the IC20 was 0.2 µM. Compared with the last compound, the IC20 is about 7.2-fold lower.

With `C/C=C/C[C@@H](C)[C@@H](O)[C@H]1C(=O)N[C@@H]([C@@H](C)O)C(=O)N(C)CC(=O)N[C@@H](C(C)C)C(=O)N[C@H](C(C)C)C(=O)N(C)[C@H](CC(C)C)C(=O)N[C@@H](C)C(=O)N[C@H](C)C(=O)N(C)[C@@H](CC(C)C)C(=O)N(C)[C@@H](CC(C)C)C(=O)N(C)[C@@H](C(C)C)C(=O)N1C`, the IC20 is greater than 10 µM.

For the compound `CC/C=C/C[C@@H](C)[C@@H](O)[C@H]1C(=O)N[C@@H](CC)C(=O)N(C)CC(=O)N(C)[C@H](CC(C)C)C(=O)N[C@H](C(C)C)C(=O)N(C)[C@@H](C)C(=O)N[C@@H](C)C(=O)N[C@H](C)C(=O)N(C)[C@@H](CC(C)C)C(=O)N(C)[C@@H](CC(C)C)C(=O)N(C)[C@@H](C(C)C)C(=O)N1C`, the IC20 is greater than 10 µM.
